Only some compounds are listed: those with a hit (about 3.6% of all), similar ones and a draw of the others.
CSC inhib: cancer stem cell inhibition; cancer stem cell-like cells viability, luminescence; inhibition, % at 7.5 µM; hit rate 1.1% among 300,000; AID 2717; in the data active means inhibition above about 75%; inconclusive means no clear call, values can overlap the other calls; tested in HMLE shEcad cells
PfHsp90 yeast 2: inhibits growth of yeast expressing Plasmodium falciparum Hsp90 | S. cerevisiae expressing PfHsp90, BacTiter-Glo ATP, 48 h; yeast lacking PDR1 and PDR3 efflux regulators | inhibition, % at 9.4 µM | hit rate 0.32% among 310,000;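 active means every replicate shows inhibition above about 80%, whatever the replicate mean, limit read from the data; inconclusive means mean inhibition reaches the set limit but some replicate falls short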;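 further: 0% = DMSO neutral controls and 100% = 20 µM radicicol positive controls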
SKKanGAS inh: blocks kanamycin growth of S. pyogenes SKKanGAS strain; BacTiter-Glo, 6 h; inhibition, % at 7.5 µM; hit rate 1.3% among 300,000; AID 1662;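 active means mean replicate score, as percent of positive control median, at least 50; inconclusive means mean below 50 but one replicate at or above 50; inactive means mean and every replicate below 50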;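 further: strain carries kanamycin resistance gene driven by streptokinase promoter and grows in 40 µg/ml kanamycin; loss of luminescence reflects streptokinase promoter inhibition or plain growth inhibition; 0% = median of DMSO wells and 100% = positive control at its reference dose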
HIF act: HIF pathway transcriptional activation | U2OS HRE-luciferase reporter, luminescence; normalized: DMSO 0%, desferrioxamine 100% | activation, % at 7.5 µM (by protocol) | hit rate 0.32% among 300,000 | AID 1910;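 active means mean activation of at least 10% of the iron chelator positive control signal, with at least half of replicates also reaching 10%; inconclusive means mean and replicate majority disagree about reaching 10%; inactive means mean and most replicates under 10%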
Beta cell apopt: blocks beta cell apoptosis. INS-1E cytokine-induced death, ATP luminescence, 48 h; percent of positive-control rescue, neutral wells zero. protection from apoptosis, % (no concentration beside the values). hit rate 0.8% among 300,000. AID 435005;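 active means Every replicate reaches about 75%, or at least half do and their mean reaches it too, limit read from the data; inconclusive means At least half of replicates reach the limit but their mean does not; inactive means Under half of replicates reach the limit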;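 further: 0% = cytokine-treated negative control wells and 100% = positive control rescue; higher means more ATP so stronger rescue from cytokine killing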
T cruzi repl: blocks replication of Trypanosoma cruzi | T. cruzi beta-gal in NIH3T3, luminescence, 90 h | inhibition, % (concentration not given with the values) | hit rate 1.4% among 300,000 | AID 1885;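 active means mean inhibition across valid replicates above about 55%, limit read from the data; inconclusive means mean below that limit but half or more replicates reach it; inactive means mean below it, under half of replicates reach it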;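 further: signal also drops with host cell toxicity which is not excluded here; 0% = plate median of DMSO wells and 100% = zero luminescence signal; higher percent means less beta-gal luminescence so fewer parasites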
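System – NIH/3T3 host cells with β-galactosidase reporter T. cruzi · Doses – single 50 nL compound addition per well in DMSO · Reagent – 5000 T. cruzi trypomastigotes/well · Medium – Low-serum DMEM with 2% FBS · Timing – ≥90 h infection period, 3 h prior cell attachment · Evaluation – parasite load inhibition, % · Technique – GalScreen luminescence, 60 min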
Starred values were filed as active, the others as inactive; ? = inconclusive; / = no result given.

SMILES	CSC inhib	PfHsp90 yeast 2	SKKanGAS inh	HIF act	Beta cell apopt	T cruzi repl
O=C(c1cnn2c1NC(c1ccc(Br)cc1)CC2C(F)(F)F)N1CCN2CCCC2C1 (centres undefined)	80*	0	7	0	6	29
O=C1CCCc2ccccc2N1Cc1cccc(F)c1	-10	-3	-17	-2	-3	-7
CCN1CCN(c2oc(COc3ccc(-c4ccccc4)cc3)nc2C#N)CC1	38	17	-11	1	1	61*
Cc1cccc(-c2oc3ccccc3c2-c2ccc3c(c2)OCO3)c1	4	4	52*	2	7	0
COc1ccc(CC(=O)NCC2CCCN(Cc3ccc(SC)cc3)C2)cc1 (centres undefined)	-4	-8	1	-9	-3	68*
CCCCCCC(CC(=O)NCc1cccnc1)CC(=O)NCc1cccnc1	-16	14	0	-1	-1	-14
O=C(Nc1ccc2c(c1)OCO2)C1CC(=O)N(c2cccc(Cl)c2)C1 (centres undefined)	3	10	7	0	/	-3
Cc1ccccc1Oc1cc(-n2ncc(Cl)c(Cl)c2=O)ncn1	108*	97*	/	/	99*	/
COc1ccc(-c2cn3cc(C(F)(F)F)cc(Cl)c3n2)cc1	127*	8	-1	5	-2	21
CCOC(=O)c1c(NC(=O)c2cc(-c3ccc(Cl)s3)nc3ccccc23)sc(C(N)=O)c1C	14	-70	1	0	77*	-18
CCOC(=O)C1(Cc2cccc(OC)c2)CCCN(Cc2c(C)nn(C(C)C)c2C)C1 (centres undefined)	1	5	-6	0	-1	64*
CC(=O)c1ccc(N2CCN(C(=O)c3ccccc3SCC(=O)NCc3ccco3)CC2)c(F)c1	/	19	/	/	/	/
COc1cc(C(=O)OCC(=O)N2CCC(C)CC2)cc2c1OCCO2	-9	6	/	/	-8	/
COc1ccc(CCNC(=O)COc2ccc(S(=O)(=O)NC3CCCCC3)cc2Cl)cc1	5	-25	-4	/	-12	29
COc1ccccc1N=C1SC(C(=O)Nc2cccc(Cl)c2Cl)C(N)=C1C(N)=O (centres undefined)	79*	-45	-4	2	3	17
Cc1nn(Cc2ccc(C(=O)NN)cc2)c(C)c1Cl	-4	-1	5	0	-3	-3
N=c1n(CCN2CCCCC2)c2ccccc2n1CC(O)c1ccc(Cl)c(Cl)c1 (centres undefined)	37	4	6	0	59	59*
Cn1cc(CN2CCC(C(=O)Nc3cccc(-c4cccc(F)c4)c3)CC2)cn1	-18	-23	0	0	2	27
COCC(C)n1c(SCc2ccc(OC)c(F)c2)nc2ccccc2c1=O (centres undefined)	/	-19	20	-1	/	59*
COc1ccc(OC)c(-c2cnc(OC(C)(C)C)nc2OC(C)(C)C)c1	51	21	-6	0	21	-36
COc1ccc(C2C(C(C)=O)=C(O)C(=O)N2c2ccc(F)cc2)cc1 (centres undefined)	-4	-6	-4	-1	/	10
COC(=O)c1c(C)[nH]c(-c2csc(N)n2)c1C	60	-8	-11	0	22	-80
O=C(Cc1ccccc1)NC(=S)Nc1ccc(OC(F)F)cc1	-1	7	-5	1	-4	-2
O=C(N/N=C/c1ccc([N+](=O)[O-])o1)C1CCCC1	12	-7	-8	1	8	72*
CCOCCCNCc1ccc(OCCC(C)C)c(OC)c1	9	14	-3	-1	0	63*
SMILES	CSC inhib	PfHsp90 yeast 2	SKKanGAS inh	HIF act	Beta cell apopt	T cruzi repl
CC1CCCN(CCCOc2ccc(Br)cc2Cl)C1 (centres undefined)	194*	2	-3	1	8	42
Cc1ccc(OCC(=O)N(C)CC(=O)Nc2ccc(Cl)c(C(F)(F)F)c2)c([N+](=O)[O-])n1	-7	11	/	/	-6	/
O=[N+]([O-])c1cnc2ccccc2c1	-5	-10	1	0	-6	-4
O=C(CN1CCN(c2ccc(Cl)cc2)CC1)Nc1cccc(F)c1	-1	-6	-7	0	-1	6
CC12CCC(=O)N1C(C(=O)N1CCN(c3ccc([N+](=O)[O-])cc3)CC1)CS2 (centres undefined)	/	4	/	/	-2	/
CN(C(=O)c1cccc(NC(=O)Cc2cccc(NC(=O)C3CCN(C(=O)CCc4ccccc4)CC3)c2)c1)C1CC1	/	-4	/	/	/	/
Cc1cc(OCc2nnc(SC(C)C(=O)O)n2-c2ccccc2)ccc1Cl (centres undefined)	3	2	-3	-1	/	-7
O=C1NC(=S)SC1=Cc1ccccc1Cl	/	-8	/	/	/	/
CN(CC(=O)Nc1cccc(F)c1)C(=O)c1ccc2c(c1)CC(c1ccccc1)OC2=O (centres undefined)	/	11	/	/	/	/
Cc1cn(CC(=O)N(C)Cc2ccco2)c(=O)[nH]c1=O	/	-10	/	/	/	/
COc1ccc(CCNC(=S)NCc2ccc(Cl)c(Cl)c2)cc1OC	-11	3	33	0	-1	60*
CCCOc1ccc(C(=O)NNC(=S)NC(=O)c2ccccc2[N+](=O)[O-])cc1	10	-20	78*	1	4	-6
CCC(c1nnnn1CS(=O)(=O)c1ccc(C)cc1)N1CCN(c2nc3ccccc3s2)CC1 (centres undefined)	4	-3	5	0	25	75*
COc1ccccc1NC(=O)Cc1csc(NC(=S)Nc2ccc(C)cc2)n1	-17	9	58*	1	7	20
CCn1c(=O)c(CCC(=O)NCC2CCCO2)c(C)c2c(C)nn(-c3ccc(C)cc3)c21 (centres undefined)	6	10	-16	0	15	-9
CCOc1ccccc1NC(=O)C(NCC1CCCCC1)c1ccccc1 (centres undefined)	24	-5	55*	0	2	27
COC(=O)C1CCCN1C(=O)COc1ccc(Cl)cc1Br (centres undefined)	-13	-7	-3	1	7	-9
OCCN1CCN(C2Cc3cc(Cl)ccc3Sc3ccc(Cl)cc32)CC1 (stereo not drawn) (tested in a mixture with another compound)	/	-21	11	1	101*	14
Cc1cnn(-c2nc(-c3ccccc3)cc(-c3ccccc3)n2)c1	/	-49	76*	0	/	49
FC(F)Sc1nc2ccccc2[nH]1	-2	3	-6	0	-5	-8
Cc1[nH]c2ccccc2c1C(=O)COC(=O)c1nccnc1N	/	-7	/	/	-4	/
COc1cc(NC(=O)c2csc(N)n2)cc(C(=O)Nc2cccc(C(F)(F)F)c2)c1	88*	-19	15	5	19	1
COc1cc(CNCCc2ccccc2F)ccc1OCC(=O)N1CCCCC1	21	-22	2	0	-1	62*
CCCCCCCCn1c2c(c(=N)c3ccccc31)CCC2	/	14	3	-1	/	60*
c1cncc(-c2nc(NCCCN3CCOCC3)c3c4c(sc3n2)CCC4)c1	-20	5	-2	1	8	73*

From PubChem BioAssay
